Measured values taken from ChEMBL document CHEMBL1142133 (2007).

How the values were obtained:
Format in all cases: functional
Cryptococcus neoformans [1] = experiment: Antifungal activity against flucytosine-resistant Cryptococcus neoformans 285 by checkerboard method in presence of amphotericin B
Cryptococcus neoformans [2] = experiment: Antifungal activity against flucytosine-resistant Cryptococcus neoformans 550 by checkerboard method in presence of amphotericin B
Cryptococcus neoformans [3] = experiment: Antifungal activity against flucytosine-resistant Cryptococcus neoformans 533 by checkerboard method in presence of amphotericin B
Cryptococcus neoformans [4] = experiment: Antifungal activity against flucytosine-resistant Cryptococcus neoformans 18476 by Etest method in presence of amphotericin B
Cryptococcus neoformans [5] = experiment: Antifungal activity against flucytosine-resistant Cryptococcus neoformans 99.1026 at 64 ug/ml after 72 hrs by time-kill method
In short: (§1)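 Time-kill assay on flucytosine-resistant isolates. […] Viable counts were taken as log10 CFU per ml after 72 h of incubation.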

Cryptococcus neoformans [6] = experiment: Antifungal activity against flucytosine-resistant Cryptococcus neoformans 285 by Etest method in presence of amphotericin B
Cryptococcus neoformans [7] = experiment: Antifungal activity against flucytosine-resistant Cryptococcus neoformans 280 by Etest method in presence of amphotericin B
Cryptococcus neoformans [8] = experiment: Antifungal activity against flucytosine-resistant Cryptococcus neoformans 533 at 64 ug/ml after 72 hrs by time-kill method
In short: (§2)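 Time-kill assay run as in the authors' earlier method. […] Read-out was log10 CFU/ml after 72 h incubation, compared with a drug-free control.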

Cryptococcus neoformans [9] = experiment: Antifungal activity against flucytosine-resistant Cryptococcus neoformans 98.0673 by Etest method in presence of amphotericin B
Cryptococcus neoformans [10] = experiment: Antifungal activity against flucytosine-resistant Cryptococcus neoformans 98.0673 by checkerboard method
Cryptococcus neoformans [11] = experiment: Antifungal activity against flucytosine-resistant Cryptococcus neoformans 99.1026 by checkerboard method
Cryptococcus neoformans [12] = experiment: Antifungal activity against flucytosine-resistant Cryptococcus neoformans 280 by checkerboard method
Cryptococcus neoformans [13] = experiment: Antifungal activity against flucytosine-resistant Cryptococcus neoformans 98.1121 by checkerboard method in presence of amphotericin B
Cryptococcus neoformans [14] = experiment: Antifungal activity against flucytosine-resistant Cryptococcus neoformans 98.1121 by Etest method in presence of amphotericin B
Cryptococcus neoformans [15] = experiment: Antifungal activity against flucytosine-resistant Cryptococcus neoformans 98.0673 by checkerboard method in presence of amphotericin B
Cryptococcus neoformans [16] = experiment: Antifungal activity against flucytosine-resistant Cryptococcus neoformans 98.1121 by checkerboard method
Cryptococcus neoformans [17] = experiment: Antifungal activity against flucytosine-resistant Cryptococcus neoformans 276 by checkerboard method in presence of amphotericin B
Cryptococcus neoformans [18] = experiment: Antifungal activity against flucytosine-resistant Cryptococcus neoformans 276 by Etest method in presence of amphotericin B
Cryptococcus neoformans [19] = experiment: Antifungal activity against flucytosine-resistant Cryptococcus neoformans 99.1026 by Etest method in presence of amphotericin B
Cryptococcus neoformans [20] = experiment: Antifungal activity against flucytosine-resistant Cryptococcus neoformans 280 by checkerboard method in presence of amphotericin B
Cryptococcus neoformans [21] = experiment: Antifungal activity against flucytosine-resistant Cryptococcus neoformans 550 by checkerboard method
Cryptococcus neoformans [22] = experiment: Antifungal activity against flucytosine-resistant Cryptococcus neoformans 18476 by checkerboard method in presence of amphotericin B
Cryptococcus neoformans [23] = experiment: Antifungal activity against flucytosine-resistant Cryptococcus neoformans 98.0673 at 64 ug/ml after 72 hrs by time-kill method; in short: as §2
Cryptococcus neoformans [24] = experiment: Antifungal activity against flucytosine-resistant Cryptococcus neoformans 98.0176 at 64 ug/ml after 72 hrs by time-kill method; in short: as §2
Cryptococcus neoformans [25] = experiment: Antifungal activity against flucytosine-resistant Cryptococcus neoformans 18476 at 64 ug/ml after 72 hrs by time-kill method; in short: as §2
Cryptococcus neoformans [26] = experiment: Antifungal activity against flucytosine-resistant Cryptococcus neoformans 285 by checkerboard method
Cryptococcus neoformans [27] = experiment: Antifungal activity against flucytosine-resistant Cryptococcus neoformans 98.0176 by checkerboard method in presence of amphotericin B
Cryptococcus neoformans [28] = experiment: Antifungal activity against flucytosine-resistant Cryptococcus neoformans 533 by checkerboard method
Cryptococcus neoformans [29] = experiment: Antifungal activity against flucytosine-resistant Cryptococcus neoformans 18476 by checkerboard method
Cryptococcus neoformans [30] = experiment: Antifungal activity against flucytosine-resistant Cryptococcus neoformans 99.1026 by checkerboard method in presence of amphotericin B
Cryptococcus neoformans [31] = experiment: Antifungal activity against flucytosine-resistant Cryptococcus neoformans 280 at 64 ug/ml after 72 hrs by time-kill method; in short: as §2
Cryptococcus neoformans [32] = experiment: Antifungal activity against flucytosine-resistant Cryptococcus neoformans 550 by Etest method in presence of amphotericin B
Cryptococcus neoformans [33] = experiment: Antifungal activity against flucytosine-resistant Cryptococcus neoformans 276 by checkerboard method
Cryptococcus neoformans [34] = experiment: Antifungal activity against flucytosine-resistant Cryptococcus neoformans 98.1121 at 64 ug/ml after 72 hrs by time-kill method; in short: as §1
Cryptococcus neoformans [35] = experiment: Antifungal activity against flucytosine-resistant Cryptococcus neoformans 98.0176 by Etest method in presence of amphotericin B
Cryptococcus neoformans [36] = experiment: Antifungal activity against flucytosine-resistant Cryptococcus neoformans 533 by Etest method in presence of amphotericin B
Cryptococcus neoformans [37] = experiment: Antifungal activity against flucytosine-resistant Cryptococcus neoformans 550 at 64 ug/ml after 72 hrs by time-kill method; in short: as §2
Cryptococcus neoformans [38] = experiment: Antifungal activity against flucytosine-resistant Cryptococcus neoformans 98.0176 by checkerboard method
Cryptococcus neoformans [39] = experiment: Antifungal activity against flucytosine-resistant Cryptococcus neoformans 276 at 64 ug/ml after 72 hrs by time-kill method; in short: as §2

Nc1nc(=O)[nH]cc1F [FLUCYTOSINE]
MIC (Cryptococcus neoformans [1]): 0.25 µg/mL
MIC (Cryptococcus neoformans [2]): 0.5 µg/mL
MIC (Cryptococcus neoformans [3]): 0.5 µg/mL
MIC (Cryptococcus neoformans [4]): > 32 µg/mL
log10CFU/ml (Cryptococcus neoformans [5]): 7.1
MIC (Cryptococcus neoformans [6]): > 32 µg/mL
MIC (Cryptococcus neoformans [7]): > 32 µg/mL
log10CFU/ml (Cryptococcus neoformans [8]): 7.5
MIC (Cryptococcus neoformans [9]): > 32 µg/mL
MIC (Cryptococcus neoformans [10]): 64 µg/mL
MIC (Cryptococcus neoformans [11]): 32 µg/mL
MIC (Cryptococcus neoformans [12]): 256 µg/mL
MIC (Cryptococcus neoformans [13]): 0.25 µg/mL
MIC (Cryptococcus neoformans [14]): > 32 µg/mL
MIC (Cryptococcus neoformans [15]): 16 µg/mL
MIC (Cryptococcus neoformans [16]): 256 µg/mL
MIC (Cryptococcus neoformans [17]): 4 µg/mL
MIC (Cryptococcus neoformans [18]): > 32 µg/mL
MIC (Cryptococcus neoformans [19]): > 32 µg/mL
MIC (Cryptococcus neoformans [20]): 0.5 µg/mL
MIC (Cryptococcus neoformans [21]): 128 µg/mL
MIC (Cryptococcus neoformans [22]): 1 µg/mL
log10CFU/ml (Cryptococcus neoformans [23]): 7.4
log10CFU/ml (Cryptococcus neoformans [24]): 7.4
log10CFU/ml (Cryptococcus neoformans [25]): 7.5
MIC (Cryptococcus neoformans [26]): 32 µg/mL
MIC (Cryptococcus neoformans [27]): 0.5 µg/mL
MIC (Cryptococcus neoformans [28]): 256 µg/mL
MIC (Cryptococcus neoformans [29]): 256 µg/mL
MIC (Cryptococcus neoformans [30]): 1 µg/mL
log10CFU/ml (Cryptococcus neoformans [31]): 7.4
MIC (Cryptococcus neoformans [32]): > 32 µg/mL
MIC (Cryptococcus neoformans [33]): 256 µg/mL
log10CFU/ml (Cryptococcus neoformans [34]): 7.5
MIC (Cryptococcus neoformans [35]): > 32 µg/mL
MIC (Cryptococcus neoformans [36]): > 32 µg/mL
log10CFU/ml (Cryptococcus neoformans [37]): 7.2
MIC (Cryptococcus neoformans [38]): 64 µg/mL
log10CFU/ml (Cryptococcus neoformans [39]): 7.3

O=c1[nH]cc(F)c(=O)[nH]1 [FLUOROURACIL]
MIC (Cryptococcus neoformans [10]): 16 µg/mL
MIC (Cryptococcus neoformans [11]): 8 µg/mL
MIC (Cryptococcus neoformans [12]): 256 µg/mL
MIC (Cryptococcus neoformans [16]): 256 µg/mL
MIC (Cryptococcus neoformans [21]): 0.5 µg/mL
MIC (Cryptococcus neoformans [26]): 4 µg/mL
MIC (Cryptococcus neoformans [28]): 256 µg/mL
MIC (Cryptococcus neoformans [29]): 0.25 µg/mL
MIC (Cryptococcus neoformans [33]): 256 µg/mL
MIC (Cryptococcus neoformans [38]): 0.008 µg/mL
